Values after ≈ are worked out from the molar mass of the structure shown. Active and inactive are the calls of the source. The calls are words filed in the database; no cut-off is given here.
Assays:
Staphylococcus aureus [1] = assay: Antibiofilm activity against Staphylococcus aureus UAMS-1 assessed as destruction catheter-associated biofilm formation measured after 48 hrs (reference value: 1.53 x 10^8); type: functional
Summary of the method: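 Plasma-coated catheters colonised for 24 h at 37 °C with gentle shaking, starting from ~1 × 10^7 CFU of MSSA UAMS-1 in biofilm medium (TSB plus glucose and NaCl). […] Medium renewed at 24 h. Catheters (n = 3) sonicated at 48 h and plated on TSA for CFU per catheter.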

Staphylococcus aureus [2] = assay: Inhibition of lipid synthesis in Staphylococcus aureus ATCC 29213 at 4 times MIC measured by liquid scintillation counter; type: functional
Summary of the method: (§1)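 Early-exponential cells in CAMHBII with drug in triplicate. Lipids extracted with chloroform/water, centrifuged, organic phase dried, then scintillation counted.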

Enterococcus faecium [3] = assay: Antimicrobial activity against vancomycin-resistant Enterococcus faecium clinical isolate 1091563 by CLSI-based broth microdilution assay; type: functional
[4] = Toxicity in CD1 mouse assessed as effect on potassium level at 50 mg/kg, ip administered as single dose measured after 24 hrs; type: organism-based; details: in vivo
Summary of the method: (§2)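 Male CD-1 mice, 8 weeks, 32–37 g, n = 10 per dose. Single IP injection at 5, 20 or 50 mg/kg in 0.9% saline, filter-sterilized; saline vehicle group. Blood taken by cardiac puncture 24 h later. 14 plasma markers measured on a chemistry panel, reported as mean ± SE. Toxicity judged by significance versus controls, normal ranges, dose-dependence and consistency across organ markers.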

[5] = Toxicity in CD1 mouse assessed as effect on blood urea nitrogen level at 50 mg/kg, ip administered as single dose measured after 24 hrs; type: organism-based; details: in vivo; summary of the method: as §2
Enterococcus faecalis [6] = assay: Antibacterial activity against vancomycin-intermediate Enterococcus faecalis ATCC 29212 assessed as bacterial growth inhibition by measuring fold increase in MIC after14 passages by broth dilution method; type: functional, organism-based
[7] = tested on: Staphylococcus epidermidis; assay: Antimicrobial activity against methicillin-resistant Staphylococcus epidermidis ATCC 700296 assessed as bacterial growth inhibitions by CLSI protocol based microdilution method; type: functional
Enterococcus faecalis [8] = assay: Antibiofilm activity against Enterococcus faecalis ATCC 29212 assessed as inhibition of biofilm formation at 2 times MIC after 24 hrs by crystal violet staining based assay relative to control; type: functional; parameters: scale not given: the % may be the effect or the level left
Summary of the method: (§3)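 Overnight culture brought to 0.5 McFarland in PBS, diluted 1:100 in CAMHB with 1% glucose. Inhibition: cells plus compound (in DMSO) at 2x, 1x, 0.5xMIC, 24 h at 35 °C, triplicate. Destruction: 24 h biofilm grown without drug, washed, fresh medium with compound, further 24 h. Then washed, dried, 0.1% crystal violet, solubilized in 33% acetic acid, OD 620 nm. Controls are DMSO-only and broth-only wells.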

Enterococcus faecium [9] = assay: Antimicrobial activity against vancomycin-resistant Enterococcus faecium clinical isolate 1091720 by CLSI-based broth microdilution assay; type: functional
Staphylococcus aureus [10] = assay: Inhibition of lipid synthesis in Staphylococcus aureus ATCC 29213 at 0.25 times MIC measured by liquid scintillation counter; type: functional; summary of the method: as §1
Enterococcus faecalis [11] = assay: Antibiofilm activity against Enterococcus faecalis ATCC 29212 assessed as inhibition of biofilm formation at 0.5 times MIC after 24 hrs by crystal violet staining based assay relative to control
Staphylococcus aureus [12] = assay: Antimicrobial activity against methicillin-resistant Staphylococcus aureus ATCC 700699 assessed as bacterial growth inhibitions by CLSI protocol based microdilution method; type: functional
Enterococcus faecalis [13] = assay: Antibiofilm activity against Enterococcus faecalis ATCC 29212 assessed as destruction of biofilm formation at 2 times MIC after 24 hrs by crystal violet staining based assay relative to control; type: functional; summary of the method: as §3
Staphylococcus aureus [14] = assay: Antibacterial activity against methicillin resistant Staphylococcus aureus ATCC 700699 persisters assessed as reduction in viability at 4 times MIC measured within 4 hrs by colony counting method; type: functional; details: time hrs <=4
Summary of the method: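 Stationary-phase S. aureus from overnight CAMHB culture (35 °C, 200 rpm), washed thrice in PBS, diluted to ~5 × 10^8 CFU/ml. Incubated with antibiotic at 35 °C, 200 rpm. Aliquots taken at set times, washed, serially diluted in PBS, drop-plated (6 × 6) on TSA with 5% sheep blood. Colonies counted after 18–20 h at 35 °C. Triplicates.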

Staphylococcus aureus [15] = assay: Inhibition of RNA synthesis in Staphylococcus aureus ATCC 29213 at 0.25 times MIC measured by liquid scintillation counter; type: functional
Summary of the method: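 Early-exponential cells in CAMHB added to drug (40x stock) in triplicate, with a no-drug control. After 30 min pre-incubation at room temperature, [3H]thymidine 3.0 µCi/tube (DNA) or [3H]uridine 0.5 µCi/tube (RNA) added for 30 min at room temperature. Stopped with cold TCA, precipitate filtered and washed, then scintillation counted.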

[16] = Toxicity in CD1 mouse assessed as effect on liver 50 mg/kg, ip administered as single dose measured after 24 hrs by TUNEL assay; type: organism-based; details: in vivo
Summary of the method: (§4)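 Male CD-1 mice, single IP 50 mg/kg in saline; saline control. Acetaminophen 300 mg/kg and cisplatin 20 mg/kg IP as positive controls. At 24 h, liver and kidney paraffin-embedded, 5-µm sections, TUNEL stained with DAPI counterstain, imaged by fluorescence microscopy.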

Staphylococcus aureus [17] = assay: Antimicrobial activity against Staphylococcus aureus ATCC 29213 assessed as inhibition of cell wall synthesis at 4 to 8 times MIC measured by liquid scintillation counter; type: functional
Summary of the method: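 Early-exponential cells resuspended in M9 minimal medium, drug (40x stock) in triplicate, 30 min pre-incubation at 37 °C. [14C]N-acetylglucosamine 0.4 µCi/reaction for 45 min at 37 °C. Stopped with 8% SDS, heated 95 °C 30 min, spotted on nitrocellulose, washed with 0.1% SDS, then scintillation counted.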

[18] = Toxicity in CD1 mouse assessed as effect on total protein level at 50 mg/kg, ip administered as single dose measured after 24 hrs; type: organism-based; details: in vivo; summary of the method: as §2
[19] = Toxicity in CD1 mouse assessed as effect on creatine level at 50 mg/kg, ip administered as single dose measured after 24 hrs; type: organism-based; details: in vivo; summary of the method: as §2
[20] = Toxicity in CD1 mouse assessed as effect on kidney 50 mg/kg, ip administered as single dose measured after 24 hrs by TUNEL assay; type: organism-based; details: in vivo; summary of the method: as §4
[21] = Toxicity in CD1 mouse assessed as effect on pancreatic amylase level at 50 mg/kg, ip administered as single dose measured after 24 hrs; type: organism-based; details: in vivo; summary of the method: as §2
[22] = Toxicity in CD1 mouse assessed as effect on total bilirubin level at 50 mg/kg, ip administered as single dose measured after 24 hrs; type: organism-based; details: in vivo; summary of the method: as §2
Enterococcus faecalis [23] = assay: Antibiofilm activity against Enterococcus faecalis ATCC 29212 assessed as inhibition of biofilm formation at 2 times MIC after 24 hrs by crystal violet staining based assay relative to control
Staphylococcus aureus [24] = assay: Antimicrobial activity against methicillin-sensitive Staphylococcus aureus ATCC 29213 by CLSI-based broth microdilution assay; type: functional
Staphylococcus aureus [25] = assay: Antimicrobial activity against antibiotic-resistant Staphylococcus aureus BM-2312 assessed as bacterial growth inhibitions by CLSI protocol based microdilution method; type: functional
Enterococcus faecium [26] = assay: Antimicrobial activity against vancomycin-resistant Enterococcus faecium clinical isolate 1094112 by CLSI-based broth microdilution assay; type: functional

SMILES: O=C(O)c1ccc(-n2cc(CNc3cc(F)cc(C(F)(F)F)c3)c(-c3ccc(C(F)(F)F)cc3)n2)cc1
- Activity (Staphylococcus aureus [1]): 4.74 10^5CFU
- inhibition (INH) (Staphylococcus aureus [2]): 100%
- MIC (Enterococcus faecium [3]): 4 µg/mL (≈ 7.64 µM)
- Activity [4]: Non-Toxic
- Activity [5]: Non-Toxic
- Activity (Enterococcus faecalis [6]): inactive
- MIC [7]: 1.56 µg/mL (≈ 2.98 µM)
- Activity (Enterococcus faecalis [8]): 90%
- MIC (Enterococcus faecium [9]): 4 µg/mL (≈ 7.64 µM)
- inhibition (INH) (Staphylococcus aureus [10]): 20.7%
- inhibition (Enterococcus faecalis [11]): Active
- MIC (Staphylococcus aureus [12]): 0.78 µg/mL (≈ 1.49 µM)
- Activity (Enterococcus faecalis [13]): 85%
- Activity (Staphylococcus aureus [14]): 2 log10CFU/ml
- inhibition (INH) (Staphylococcus aureus [15]): 15.5%
- Activity [16]: Non-Toxic
- inhibition (INH) (Staphylococcus aureus [17]): >80%
- Activity [18]: Non-Toxic
- Activity [19]: Non-Toxic
- Activity [20]: Non-Toxic
- Activity [21]: Non-Toxic
- Activity [22]: Non-Toxic
- inhibition (INH) (Enterococcus faecalis [23]): 90%
- MIC (Staphylococcus aureus [24]): 2 µg/mL (≈ 3.82 µM)
- MIC (Staphylococcus aureus [25]): 0.78 µg/mL (≈ 1.49 µM)
- MIC (Enterococcus faecium [26]): 4 µg/mL (≈ 7.64 µM)

Source: ChEMBL document CHEMBL4814057, “4-4-(Anilinomethyl)-3-[4-(trifluoromethyl)phenyl]-1H-pyrazol-1-ylbenzoic acid derivatives as potent anti-gram-positive bacterial agents” (Eur J Med Chem, 2021)
